Experimental data reported in ChEMBL document CHEMBL1151788, “Synthesis and biological activity of 1-methyl-tryptophan-tirapazamine hybrids as hypoxia-targeting indoleamine 2,3-dioxygenase inhibitors” (Bioorg Med Chem, 2008).
Activity calls are given as the source filed them. The rule behind the calls is not given here.

What was measured:
[1] = Cytotoxicity against mouse EMT6/KU cells in hypoxic condition for 5 hrs measured after 7 to 10 days; assay type: functional, cell-based
Procedure, shortened: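 Drug medium (DMSO stock diluted in medium) was added and the cells were held 5 h at 37 °C in a hypoxic chamber flushed with 5% CO2/95% N2. After drug removal, colonies grew 7–10 days, then were methanol-fixed, Giemsa-stained and counted for surviving fraction.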

[2] = Hypoxic cytotoxicity ratio of IC50 for mouse EMT6/KU cells in aerobic condition to IC50 for mouse EMT6/KU cells in hypoxic condition; assay type: functional
Procedure, shortened: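 IC50 values came from clonogenic survival of EMT6/KU cells after 5 h drug exposure at 37 °C, either aerobic (CO2 incubator) or hypoxic (5% CO2/95% N2 chamber), with Giemsa-stained colonies counted after 7–10 days. The ratio is IC50(aerobic)/IC50(hypoxic).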

[3] = Cytotoxicity against mouse EMT6/KU cells in aerobic condition for 5 hrs measured after 7 to 10 days; assay type: functional, cell-based
Procedure, shortened: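 Late-log cells were plated at 10^3, 5×10^2 or 2×10^2 per dish and grown 24 h. Drug in DMSO diluted in medium was then given in a CO2 incubator at 37 °C for 5 h. After washout, colonies grew 7–10 days and were methanol-fixed, Giemsa-stained and counted.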

[4] = biological target: Indoleamine 2,3-dioxygenase 1 (Homo sapiens, UniProt P14902); assay: Inhibition of indoleamine 2,3-dioxygenase in aerobic condition

Row | SMILES | IC50 [1] | Ratio IC50 [2] | IC50 [3] | Ki [4] | Activity [4]
1 | Cn1cc(C[C@H](NC(=O)OC(C)(C)C)C(=O)NCCCCCNc2nc3ccccc3[n+]([O-])n2)c2ccccc21 | 33 µM | 1.3 | 42 µM | 76.3 µM | –
2 | Nc1n[n+]([O-])c2ccccc2[n+]1[O-] [TIRAPAZAMINE] | 12 µM | 3.2 | 38 µM | – | inactive
3 | O=C(NCCCCNc1nc2ccccc2[n+]([O-])n1)C(F)(F)F | – | – | – | – | inactive
4 | Cn1cc(C[C@H](NC(=O)OC(C)(C)C)C(=O)NCCCCCNc2n[n+]([O-])c3ccccc3[n+]2[O-])c2ccccc21 | 7.1 µM | 4.9 | 35 µM | 197 µM | –
5 | Cn1cc(C[C@H](NC(=O)OC(C)(C)C)C(=O)NCCCCNc2n[n+]([O-])c3ccccc3[n+]2[O-])c2ccccc21 | 8 µM | >5 | > 40 µM | 367 µM | –
6 | Nc1nc2ccccc2[n+]([O-])n1 | > 40 µM | – | > 80 µM | – | inactive
7 | O=C(NCCCCNc1n[n+]([O-])c2ccccc2[n+]1[O-])C(F)(F)F | – | – | – | – | inactive
8 | O=C(NCCCCCNc1n[n+]([O-])c2ccccc2[n+]1[O-])C(F)(F)F | – | – | – | – | inactive
9 | Cn1cc(C[C@H](NC(=O)OC(C)(C)C)C(=O)NCCCCNc2nc3ccccc3[n+]([O-])n2)c2ccccc21 | 33 µM | 1.1 | 36 µM | 87.1 µM | –
10 | O=C(NCCCCCNc1nc2ccccc2[n+]([O-])n1)C(F)(F)F | – | – | – | – | inactive
11 | Cn1cc(C[C@H](NC(=O)OC(C)(C)C)C(=O)O)c2ccccc21 | – | – | – | – | inactive
